Compound in data set [1]: COC1=C(OC)/C(=C/Cn2cnc3c(N)ncnc32)OC1=O
The data set can be described thus: (§1) Rate of deamination in the presence of calf mucosal adenosine deaminase (ADA). In outline:
(§2)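 Deamination rates followed with calf mucosal ADA (EC 3.5.4.4) in buffer solutions; Km and Vmax relative to adenosine as substrate; inhibition (Ki) assessed with adenosine as substrate.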

Compound in data set [2]: COC1=C(OC)C(O)(CCn2cnc3c(N)ncnc32)OC1=O
Described as §1. An outline of the steps: as §2

Where only a bound is given, the exact number is not on record here.

A word on the Km: it is the substrate concentration at which the rate is half of its maximum.

B1: Adenosine deaminase (Bos taurus), P56658 (protein)
chain: MAQTPAFNKPKVELHVHLDGAIKPETILYYGRKRGIALPADTPEELQNIIGMDKPLSLPEFLAKFDYYMPAIAGCREAVKRIAYEFVEMKAKDGVVYVEVRYSPHLLANSKVEPIPWNQAEGDLTPDEVVSLVNQGLQEGERDFGVKVRSILCCMRHQPSWSSEVVELCKKYREQTVVAIDLAGDETIEGSSLFPGHVKAYAEAVKSGVHRTVHAGEVGSANVVKEAVDTLKTERLGHGYHTLEDATLYNRLRQENMHFEVCPWSSYLTGAWKPDTEHPVVRFKNDQVNYSLNTDDPLIFKSTLDTDYQMTKNEMGFTEEEFKRLNINAAKSSFLPEDEKKELLDLLYKAYGMPSPASAEQCL
In the case of B1, the Km was 266 µM in data set [1] and over 800 µM in data set [2].

The values above are taken from ChEMBL document CHEMBL1134486, “Synthesis and biological evaluation of purine-containing butenolides” (J Med Chem, 2001).
